Assay results collected from several papers.
Lines come from different studies, so protocols differ.
Target: 5-hydroxytryptamine receptor 1A (HTR1A, Homo sapiens, UniProt P08908)
Sequence (P08908 1-422, as in one of the studies): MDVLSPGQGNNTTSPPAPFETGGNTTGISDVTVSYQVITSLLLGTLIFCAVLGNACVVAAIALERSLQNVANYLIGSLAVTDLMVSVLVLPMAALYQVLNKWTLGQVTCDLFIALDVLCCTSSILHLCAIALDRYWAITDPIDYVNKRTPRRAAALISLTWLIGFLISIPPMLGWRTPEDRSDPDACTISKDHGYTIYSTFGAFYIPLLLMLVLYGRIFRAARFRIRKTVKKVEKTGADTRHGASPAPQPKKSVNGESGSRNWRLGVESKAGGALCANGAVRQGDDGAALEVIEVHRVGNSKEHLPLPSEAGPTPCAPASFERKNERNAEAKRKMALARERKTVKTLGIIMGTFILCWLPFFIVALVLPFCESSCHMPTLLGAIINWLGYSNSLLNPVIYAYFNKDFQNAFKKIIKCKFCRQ

COCCc1ccc(-c2c(C)nc3c(N4CCOCC4)ccnn23)cn1
inhibition (ligand displacement; 10 µM): 22.9%

CCN(CC)CCCC[C@H](NC(=O)[C@H](CC(C)C)NC(=O)[C@H](C)NC(=O)[C@H](Cc1ccccc1)NC(=O)c1ccc(C(C)(C)C)cc1)C(=O)N[C@@H](CO)C(=O)OC
remaining binding (ligand displacement; radioligand; 10 µM): 81.3%

Clc1ccc2c(C3CCN(CCc4c[nH]c5ccccc45)CC3)c[nH]c2c1
inhibition (ligand displacement; radioligand; 10 µM): 99%

CN(C)C(=O)N[C@H]1CC[C@H](CCN2CCN(c3cccc(Cl)c3Cl)CC2)CC1
Emax (cAMP; agonist; TR-FRET; CHO): 95%

COCc1c(-c2cc3cc(C)cc(OC)c3s2)c2c(N)ncnn2c1CN1CCNC(=O)C1
inhibition (ligand displacement; radioligand; 10 µM): 8%

CC(C)N1CCC[C@H]1CNC(=O)c1cn(C2CCCC2)c(=O)c2c1c1ccccc1n2C
inhibition (ligand displacement; radioligand; 10 µM): 3%

CNC(=O)Nc1ccc2c(c1)[C@]1(CC2)OC(=O)N(CC(=O)N(Cc2ccc(F)cc2)[C@@H](C)C(F)(F)F)C1=O
inhibition (ligand displacement; 10 µM): 4.17%

CCNCCc1c[nH]c2ccc(OC)cc12
Emax (calcium signal; agonist): ~70%
